# From PubChem BioAssay
# Pf Dd2 growth: blocks growth of Plasmodium falciparum Dd2 parasites | P. falciparum Dd2 growth, SYBR Green, 72 h; active compounds read low | actives 2.3% (n = 94,000) | activity change, % at 10 µM | AID 1159554; in the data active = activity change below about -80%; inconclusive = no clear call, values can overlap the other calls
# T cruzi growth-1: inhibitors of T. cruzi proliferation | T. cruzi beta-gal in NIH3T3, GalScreen luminescence, 90 h | inhibition, % at 8.34 µM | actives 5.9% (n = 77,000);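 active = mean inhibition above about 93%, with at least 55% of replicates each passing it, limit read from the data, passing the limit was not always enough; inconclusive = only one of those two conditions holds; inactive = neither condition holds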
# GASC1 inh: KDM4C (human) demethylase inhibition. Q9H3R0. GST-KDM4C 2-372, H3K9me3 peptide, LANCE TR-FRET. inhibition, % at 12.5 µM. actives 0.15% (n = 96,000). AID 720574;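 active = mean replicate inhibition above about 25%, with at least 55% of replicates also reaching it, limit read from the data, passing the limit was not always enough; inconclusive = only one of those two conditions met; inactive = neither condition met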
#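 Test system – GST-tagged GASC-1 (JMJD2C) catalytic fragment, aa 2-372 · Medium – HEPES buffer, pH 7.5, plus ascorbate · Reagent – H3K9me3 peptide with Fe(II)/2OG · Compound – one test concentration per compound · Timing – 30 min reaction, 60 min detection, RT · Technique – TR-FRET with Eu antibody and ULight streptavidin, EDTA stop · Read-out basis – inhibition from TR-FRET ratio decrease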
# IDH1 R132H inh: blocks human IDH1 R132H reductase activity; O75874; diaphorase/resazurin fluorescence, 60 min; inhibition, % at 10 µM; actives 0.18% (n = 70,000); in the data active = inhibition above about 34%; inconclusive = no clear call, values can overlap the other calls; inactive = below about 11%;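 also: 0% = DMSO and 100% = no enzyme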
# Target sequence (O75874 whole entry R132H): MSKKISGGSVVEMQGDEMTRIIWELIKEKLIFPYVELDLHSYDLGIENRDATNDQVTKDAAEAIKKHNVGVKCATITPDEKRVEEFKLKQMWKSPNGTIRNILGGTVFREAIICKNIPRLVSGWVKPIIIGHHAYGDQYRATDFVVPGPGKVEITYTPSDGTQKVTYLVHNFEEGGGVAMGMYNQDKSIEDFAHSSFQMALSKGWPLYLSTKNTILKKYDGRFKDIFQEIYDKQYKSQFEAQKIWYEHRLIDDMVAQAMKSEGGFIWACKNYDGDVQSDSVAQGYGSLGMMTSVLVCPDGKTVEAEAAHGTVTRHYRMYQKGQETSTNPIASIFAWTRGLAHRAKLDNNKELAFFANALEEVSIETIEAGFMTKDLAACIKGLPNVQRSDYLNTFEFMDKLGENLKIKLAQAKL
# T cruzi growth-2: blocks T. cruzi growth in NIH3T3 host cells; shares compounds with T cruzi growth-1; T. cruzi beta-gal in NIH3T3, GalScreen luminescence, 90 h; inhibition, % at 8.35 µM; actives 72% (n = 5,600); AID 651739;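 active = mean replicate inhibition above about 95% and at least 55% of replicates individually reaching it, limit read from the data; inconclusive = only one of the two criteria is met; inactive = neither criterion is met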
# T cruzi growth-3: inhibitors of T. cruzi proliferation | actives 21% (n = 5,600) | AID 651740 | inhibition, % at 2.09 µM | shares compounds with T cruzi growth-1 | T. cruzi beta-gal in NIH3T3, GalScreen luminescence, 90 h;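 active = mean inhibition above about 95%, with at least 55% of replicates also reaching it, limit read from the data; inconclusive = meets just one of the two conditions; inactive = meets neither condition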;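 also: plate controls were neutral control median for no effect and positive control median for full effect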
# 3T3 cytotox: kills mouse NIH/3T3 fibroblasts; AID 651742; actives 14% (n = 5,600); NIH/3T3 viability, CellTiter-Glo ATP luminescence, 90 h; shares compounds with T cruzi growth-1; cytotoxicity (signal decrease), % at 8.35 µM;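 active = mean signal decrease across replicates above about 35% based on untreated-well scatter, with enough replicates individually passing, limit read from the data; inconclusive = no rule stated though some were filed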;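 also: 0% = median of neutral control wells and 100% = median of positive control wells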
# NIH3T3 tox 2: NIH/3T3 (mouse) viability loss. AID 651744. inhibition, % at 24.9 µM. actives 56% (n = 5,600). NIH/3T3 viability, CellTiter-Glo ATP luminescence, 90 h. shares compounds with T cruzi growth-1;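 active = mean loss of cell viability signal at or above a set limit, and enough replicates individually reaching it; inconclusive = meets only the mean limit or only the replicate share; inactive = meets neither condition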;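 also: 0% = median of neutral control wells and 100% = median of positive control wells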
# The depositor's hits bear a star; ? = inconclusive; / = no result shown. Only some compounds are listed: those with a hit (about 5.8% of all), similar ones and a draw of the others.
SMILES,Pf Dd2 growth,T cruzi growth-1,GASC1 inh,IDH1 R132H inh,T cruzi growth-2,T cruzi growth-3,3T3 cytotox,NIH3T3 tox 2
CCOC(=O)c1c(C2COc3ccccc3O2)csc1NC(=S)Nc1ccccc1 (configuration not stated),/,/,/,1,/,/,/,/
COc1ccc(C#Cc2ccc3c(c2)[C@H]2[C@H](CCN2C(=O)C2CCCCC2)[C@H](CO)N3)cc1,-37,83,-1,/,/,/,/,/
CCN(CC(=O)Nc1cccc(C(C)=O)c1)S(=O)(=O)c1ccc(F)cc1,/,/,/,0,/,/,/,/
Cc1cccc(-c2ccc([C@H]3[C@H](CO)N4CCCCN(CCC(F)(F)F)C[C@@H]34)cc2)c1,-71,108*,-2,/,?,90,26,104*
Cc1ccccc1-c1ccc2c(c1)O[C@H](CN(C)C(=O)Nc1ccccc1)[C@@H](C)CN([C@H](C)CO)S2(=O)=O,-26,?,-1,0,79,-9,18,28*
CC1OC(OC2C(O[C@H]3OC[C@](O)(CO)[C@H]3O)COC(O[C@@H]3[C@@H](O)[C@@H](O)[C@H](OC4C(OC(=O)[C@]56CCC(C)(C)CC5C5=CCC7[C@@]8(C)C[C@H](O)[C@H](OC9OC(CO)C(O)C(O)C9O)[C@@](C)(CO)C8[C@H](O)C[C@@]7(C)[C@]5(C)CC6)OCC(O)C4O)O[C@H]3C)C2O)C(O)C(O)C1O (some centres not stated),/,/,/,0,/,/,/,/
CCCNC(=O)N1[C@H](C#N)[C@H](c2ccccc2)[C@H]1CO,-39,37,0,/,/,/,/,/
Cc1cccc(-c2ccc([C@H]3[C@@H](CO)N4CCCCN(CCC(F)(F)F)C[C@@H]34)cc2)c1,-36,?,1,/,94,84,45*,105*
C[C@@H]1CCCCO[C@@H](CN(C)Cc2ccc3c(c2)OCO3)[C@H](C)CN([C@@H](C)CO)C(=O)c2cc(NC(=O)Nc3ccc4c(c3)OCO4)ccc2O1,-65,103*,-1,/,99*,20,19,21
COc1ccc(CN(C)C[C@H]2OCCCC[C@H](C)Oc3ccc(NC(=O)Nc4ccc5c(c4)OCO5)cc3C(=O)N([C@@H](C)CO)C[C@@H]2C)cc1,-51,106*,2,0,101*,81,25,104*
C[C@@H]1CN([C@@H](C)CO)S(=O)(=O)c2ccc(C#CCN(C)C)cc2O[C@H]1CN(C)S(=O)(=O)c1cccc(F)c1,-78,/,8,0,/,/,/,/
N#C[C@H]1[C@H](c2ccc(C#Cc3cccc(F)c3)cc2)[C@H](CO)N1C(=O)C1CCCC1,-45,105*,0,/,102*,77,11,95*
C[C@H]1CCCCO[C@@H](CN(C)C(=O)Nc2ccc(C(F)(F)F)cc2)[C@@H](C)CN([C@@H](C)CO)C(=O)c2cc(NC(=O)Nc3ccc(F)cc3)ccc2O1,3,114*,1,0,108*,106*,-24,-10
CCCC#Cc1ccc2c(c1)O[C@H](CN(C)S(=O)(=O)c1cccc(F)c1)[C@H](C)CN([C@@H](C)CO)S2(=O)=O,-68,124*,-1,1,96*,99*,43*,76*
Cc1cc(Br)c(NC(=O)CSc2nnc(-c3ccccc3)o2)cc1C,/,/,/,0,/,/,/,/
COc1ccc(S(=O)(=O)N(C)C[C@H]2Oc3cc(C#CC4CC4)ccc3S(=O)(=O)N([C@H](C)CO)C[C@@H]2C)cc1,-54,106*,1,/,103*,52,22,50*
CCC(=O)N(C)C[C@H]1Oc2cc(C#CCC3CCCC3)ccc2S(=O)(=O)N([C@H](C)CO)C[C@@H]1C,-35,75,-1,0,/,/,/,/
COc1ccc(S(=O)(=O)N2CCCCN3[C@H](CO)[C@H](c4ccc(-c5cccnc5)cc4)[C@@H]3C2)cc1,-24,104*,-1,/,104*,39,-13,42*
CN(CC(=O)Nc1cc(Cl)ccc1O)S(=O)(=O)c1ccc(Cl)cc1,/,/,/,0,/,/,/,/
COc1cccc(NC(=O)N(C)C[C@H]2Oc3ncc(C#Cc4ccccc4)cc3C(=O)N([C@@H](C)CO)C[C@@H]2C)c1,-45,123*,/,/,112*,110*,-35,-1
Cc1ccc(S(=O)(=O)N(C)C[C@H]2OCCCC[C@@H](C)Oc3ccc(NS(=O)(=O)c4ccc(Cl)cc4)cc3C(=O)N([C@H](C)CO)C[C@H]2C)cc1,-80*,108*,0,/,98*,109*,-20,-9
